Substitutions are numbered along the chain they refer to. One block for each compound: values may come before it. Activity calls are given as the source filed them. The rule behind the calls is not given here. *1 amine or outer side, *2 acyl side, *3 side chain or, on linkers, in order; H or OH if unused. Where a SMILES comes first, the peptide text is derived from it. Bridges are numbered along the chain shown (N, C = ends). [ ]: non-standard residue; d: D form. Suc = O=C(CCC(=O)[*:2])[*:1]; Dap = NC[C@H](N)C(=O)O
Assays:
Substance-K receptor = target: T1, Substance-K receptor (Homo sapiens, UniProt P21452); assay: Inhibitory affinity constant (pKi) against tachykinin receptor 2 (NK-2R) using heterologous competition experiments
T1 sequence (P21452 whole entry): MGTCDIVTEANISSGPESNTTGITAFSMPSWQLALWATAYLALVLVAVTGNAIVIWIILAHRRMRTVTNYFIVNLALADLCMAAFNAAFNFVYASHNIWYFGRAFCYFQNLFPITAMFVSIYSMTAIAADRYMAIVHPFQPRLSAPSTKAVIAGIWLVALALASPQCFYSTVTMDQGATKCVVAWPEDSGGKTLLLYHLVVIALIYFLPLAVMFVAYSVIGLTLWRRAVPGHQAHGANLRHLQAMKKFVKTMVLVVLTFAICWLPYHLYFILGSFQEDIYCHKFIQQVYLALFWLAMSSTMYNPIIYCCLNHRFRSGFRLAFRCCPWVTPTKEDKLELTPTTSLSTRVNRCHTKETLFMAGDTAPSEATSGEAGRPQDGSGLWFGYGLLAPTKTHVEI
Outline: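 Buffer was 50 mM Tris-HCl pH 7.4. Competitors ranged 0.3 pM–10 μM. Filter-bound radioactivity was counted, and pKi was obtained by fitting competition curves. Mean ± sem of duplicate experiments.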

[1] = test system: Substance-K receptor (Homo sapiens), P21452 [Y169A]
Sequence of Substance-K receptor (Homo sapiens), P21452 [Y169A] (P21452 whole entry Y169A): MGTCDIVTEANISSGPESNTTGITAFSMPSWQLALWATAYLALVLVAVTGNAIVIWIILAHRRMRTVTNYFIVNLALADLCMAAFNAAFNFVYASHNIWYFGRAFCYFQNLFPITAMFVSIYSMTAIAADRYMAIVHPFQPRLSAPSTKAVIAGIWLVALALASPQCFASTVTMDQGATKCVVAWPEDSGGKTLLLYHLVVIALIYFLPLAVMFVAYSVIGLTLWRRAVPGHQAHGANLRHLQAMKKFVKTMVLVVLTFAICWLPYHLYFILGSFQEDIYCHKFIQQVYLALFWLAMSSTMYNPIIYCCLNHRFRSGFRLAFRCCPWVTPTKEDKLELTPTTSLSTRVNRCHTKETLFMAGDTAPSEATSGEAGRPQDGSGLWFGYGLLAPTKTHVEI

[2] = test system: T2, Substance-K receptor (Homo sapiens), P21452 [S170A]
T2 sequence (whole entry): T1 sequence (P21452 whole entry) with S170A

[3] = test system: Substance-K receptor (Homo sapiens), P21452 [Y107A]
Sequence of Substance-K receptor (Homo sapiens), P21452 [Y107A] (P21452 whole entry Y107A): as the sequence (P21452 whole entry Y169A) above, with Y107A, A169Y counted along it

[4] = test system: Substance-K receptor (Homo sapiens), P21452 [Y269F]
Sequence of Substance-K receptor (Homo sapiens), P21452 [Y269F] (P21452 whole entry Y269F): as the sequence (P21452 whole entry Y169A) above, with A169Y, Y269F counted along it

[5] = test system: Substance-K receptor (Homo sapiens), P21452 [Q166A]
Sequence of Substance-K receptor (Homo sapiens), P21452 [Q166A] (P21452 whole entry Q166A): as the sequence (P21452 whole entry Y169A) above, with Q166A, A169Y counted along it

[6] = test system: T3, Substance-K receptor (Homo sapiens), P21452 [C167A]
T3 sequence (whole entry): T1 sequence (P21452 whole entry) with C167A

[7] = test system: Substance-K receptor (Homo sapiens), P21452 [Y269A]
Sequence of Substance-K receptor (Homo sapiens), P21452 [Y269A] (P21452 whole entry Y269A): as the sequence (P21452 whole entry Y169A) above, with A169Y, Y269A counted along it

[8] = test system: T4, Substance-K receptor (Homo sapiens), P21452 [Y266F]
T4 sequence (whole entry): T1 sequence (P21452 whole entry) with Y266F

[9] = test system: Substance-K receptor (Homo sapiens), P21452 [N110A]
Sequence of Substance-K receptor (Homo sapiens), P21452 [N110A] (P21452 whole entry N110A): as the sequence (P21452 whole entry Y169A) above, with N110A, A169Y counted along it

[10] = test system: T5, Substance-K receptor (Homo sapiens), P21452 [W263A]
T5 sequence (whole entry): T1 sequence (P21452 whole entry) with W263A

[11] = test system: Substance-K receptor (Homo sapiens), P21452 [F293A]
Sequence of Substance-K receptor (Homo sapiens), P21452 [F293A] (P21452 whole entry F293A): as the sequence (P21452 whole entry Y169A) above, with A169Y, F293A counted along it

[12] = test system: Substance-K receptor (Homo sapiens), P21452 [I202F]
Sequence of Substance-K receptor (Homo sapiens), P21452 [I202F] (P21452 whole entry I202F): as the sequence (P21452 whole entry Y169A) above, with A169Y, I202F counted along it

[13] = test system: Substance-K receptor (Homo sapiens), P21452 [F112A]
Sequence of Substance-K receptor (Homo sapiens), P21452 [F112A] (P21452 whole entry F112A): as the sequence (P21452 whole entry Y169A) above, with F112A, A169Y counted along it

[14] = test system: Substance-K receptor (Homo sapiens), P21452 [T171A]
Sequence of Substance-K receptor (Homo sapiens), P21452 [T171A] (P21452 whole entry T171A): as the sequence (P21452 whole entry Y169A) above, with A169Y, T171A counted along it

[15] = test system: Substance-K receptor (Homo sapiens), P21452 [H198A]
Sequence of Substance-K receptor (Homo sapiens), P21452 [H198A] (P21452 whole entry H198A): as the sequence (P21452 whole entry Y169A) above, with A169Y, H198A counted along it

[16] = test system: Substance-K receptor (Homo sapiens), P21452 [Y289T]
Sequence of Substance-K receptor (Homo sapiens), P21452 [Y289T] (P21452 whole entry Y289T): as the sequence (P21452 whole entry Y169A) above, with A169Y, Y289T counted along it

[17] = test system: Substance-K receptor (Homo sapiens), P21452 [Y289F]
Sequence of Substance-K receptor (Homo sapiens), P21452 [Y289F] (P21452 whole entry Y289F): as the sequence (P21452 whole entry Y169A) above, with A169Y, Y289F counted along it

[18] = test system: Substance-K receptor (Homo sapiens), P21452 [Y206F]
Sequence of Substance-K receptor (Homo sapiens), P21452 [Y206F] (P21452 whole entry Y206F): as the sequence (P21452 whole entry Y169A) above, with A169Y, Y206F counted along it

Ki (Substance-K receptor): 398 nM
Compound: O=C1C[C@@H](C(=O)O)NC(=O)[C@@H](Cc2ccc(Cl)c(Cl)c2)NC(=O)[C@H](Cc2ccccc2)NC(=O)[C@H](Cc2c[nH]c3ccccc23)N1

Ki (Substance-K receptor): 0.158 nM
Compound: O=C1C[C@@H](N2CCOCC2)C(=O)NC[C@@H](Cc2ccccc2)NC(=O)[C@H](Cc2ccccc2)NC(=O)[C@H](Cc2c[nH]c3ccccc23)N1

Ki (Substance-K receptor): 0.316 nM
Compound: O=C1C[C@@H](NC(=O)CN2CCOCC2)C(=O)NC[C@@H](Cc2ccccc2)NC(=O)[C@H](Cc2ccccc2)NC(=O)[C@H](Cc2c[nH]c3ccccc23)N1

Ki (Substance-K receptor): 7.94 nM
Compound: NCCCC(=O)N[C@H]1CC(=O)N[C@@H](Cc2c[nH]c3ccccc23)C(=O)N[C@@H](Cc2ccccc2)C(=O)N[C@H](Cc2ccccc2)CNC1=O

Ki (Substance-K receptor): 6.31 nM
Compound: O=C1C[C@H](NC(=O)[C@]2(O)C[C@@H](O)[C@@H](O)[C@H](O)C2)C(=O)NC[C@@H](Cc2ccccc2)NC(=O)[C@H](Cc2ccccc2)NC(=O)[C@H](Cc2c[nH]c3ccccc23)N1

Ki (Substance-K receptor): 316 nM
Compound: C=CCOC(=O)[C@@H]1CC(=O)N[C@@H](Cc2c[nH]c3ccccc23)C(=O)N[C@@H](Cc2ccccc2)C(=O)N[C@H](Cc2ccc(Cl)c(Cl)c2)C(=O)N1

Ki (Substance-K receptor): 3.98 nM
Compound: N=C(N)NCC(=O)N[C@H]1CC(=O)N[C@@H](Cc2c[nH]c3ccccc23)C(=O)N[C@@H](Cc2ccccc2)C(=O)N[C@H](Cc2ccccc2)CNC1=O

Ki (Substance-K receptor): 12.6 nM
Compound: O=C(O)CCC(=O)N[C@H]1CC(=O)N[C@@H](Cc2c[nH]c3ccccc23)C(=O)N[C@@H](Cc2ccccc2)C(=O)N[C@H](Cc2ccccc2)CNC1=O

Ki (Substance-K receptor): 3.16 nM
Compound: N[C@H]1CC(=O)NC[C@@H](Cc2ccccc2)NC(=O)[C@H](Cc2ccccc2)NC(=O)[C@H](Cc2c[nH]c3ccccc23)NC1=O

Ki (Substance-K receptor): 0.398 nM
Compound: O=C1C[C@@H](NC(=O)CN2CCC(N3CCCCC3)CC2)C(=O)NC[C@H](Cc2ccccc2)NC(=O)[C@H](Cc2ccccc2)NC(=O)[C@H](Cc2c[nH]c3ccccc23)N1

Ki (Substance-K receptor): 1.58 nM
Compound: O=C1C[C@H](NCc2nn[nH]n2)C(=O)NC[C@@H](Cc2ccccc2)NC(=O)[C@H](Cc2ccccc2)NC(=O)[C@H](Cc2c[nH]c3ccccc23)N1

Ki (Substance-K receptor): 3.16 nM
Compound: O=C1CCC(=O)N[C@@H](Cc2c[nH]c3ccccc23)C(=O)N[C@@H](Cc2ccccc2)C(=O)N[C@H](Cc2c[nH]c3ccccc23)CN1

Ki (Substance-K receptor): 0.794 nM
Compound: O=C1C[C@H](N2CCOCC2)C(=O)NC[C@@H](Cc2ccccc2)NC(=O)[C@H](Cc2ccccc2)NC(=O)[C@H](Cc2c[nH]c3ccccc23)N1

Ki (Substance-K receptor): 5.01 nM
Compound: O=C(N[C@H]1CCCCN(Cc2ccccc2)C(=O)[C@H](Cc2ccccc2)NC(=O)[C@H](Cc2c[nH]c3ccccc23)NC1=O)OCc1ccccc1

Ki (Substance-K receptor): 316 nM
Compound: O=C1CCCNC(=O)[C@@H](Cc2ccccc2)NC(=O)[C@H](Cc2ccccc2)NC(=O)[C@H](Cc2c[nH]c3ccccc23)N1

UB [1]: inactive
KD/Ki [2]: 1.9 nM
KD/Ki [3]: 0.5 nM
KD/Ki [4]: 5.3 nM
KD/Ki [5]: 6.6 nM
UB [6]: inactive
UB [7]: inactive
KD/Ki [8]: 2.8 nM
UB [9]: inactive
UB [10]: inactive
KD/Ki [11]: 40 nM
KD/Ki [12]: 2.1 nM
KD/Ki [13]: 10.7 nM
KD/Ki [14]: 5.9 nM
UB [15]: inactive
UB [16]: inactive
KD/Ki [17]: 2 nM
KD/Ki [18]: 5.9 nM
Compound: CSCC[C@H](NC(=O)[C@H](CC(C)C)NC(=O)CNC(=O)[C@@H](NC(=O)[C@H](Cc1ccccc1)NC(=O)[C@H](CO)NC(=O)[C@H](CC(=O)O)NC(=O)[C@@H](NC(=O)[C@H](CCCCN)NC(=O)[C@@H](N)Cc1c[nH]cn1)[C@@H](C)O)C(C)C)C(N)=O

Ki (Substance-K receptor): 3.16 nM
Compound: N[C@H]1CC(=O)N[C@@H](Cc2c[nH]c3ccccc23)C(=O)N[C@@H](Cc2ccccc2)C(=O)N[C@H](Cc2ccccc2)CNC1=O

Ki (Substance-K receptor): 3980 nM
Compound: NC(=O)[C@@H]1CNC(=O)CCC(=O)N[C@@H](Cc2c[nH]c3ccccc23)C(=O)N[C@@H](Cc2ccccc2)C(=O)N1 (Trp-Phe-[Dap]-NH2; linker N-3 via Suc)
